Assay outcomes from PubChem.
Compounds with a hit are over-represented: about 3.9% of the library has one in this group of screens.
AHR act = human AHR activation. AHR-responsive luciferase reporter cells, luminescence. 320,000 tested, 2.5% active. activation, % at 5 µM. P35869; in the data active = activation above about 47%;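 also: 0% = vehicle wells and 100% = reference agonist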
HIF act = HIF pathway transcriptional activation | activation, % at 7.5 µM (by protocol) | U2OS HRE-luciferase reporter, luminescence; normalized: DMSO 0%, desferrioxamine 100% | 300,000 tested, 0.32% active | AID 1910;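 active = mean activation of at least 10% of the iron chelator positive control signal, with at least half of replicates also reaching 10%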
SR-BI DiI-HDL act = enhances SR-BI lipid uptake from DiI-HDL; activation, % at 12.5 µM; 320,000 tested, 0.096% active; AID 504775; CHO ldlA[mSR-BI] cells, DiI-HDL uptake fluorescence, 3 h; 100 = double the neutral-control signal;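 active = mean replicate activation of at least 60% and every replicate at or above 60%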;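 also: 0% = median plate neutral-control signal and 100% = twice that signal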
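Material – SR-BI-overexpressing, LDLR-lacking CHO cells · Medium – BSA-supplemented, HEPES-buffered Ham's F12, pH 7.4 · Doses – single concentration · Times – compound with DiI-HDL co-incubation, 3 h at 37 °C · Measured by – bottom-read fluorescence, 550/595 nm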
ABCB6 inh 2 = human ABCB6 transporter inhibition | K562-ABCB6 porphyrin accumulation, flow cytometry, 1 h; hits give low values | Q9NP58 | 360,000 tested, 0.19% active | fluorescence ratio to DMSO, % at 10 µM | AID 602162;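 active = fluorescence ratio to DMSO below 75%, the collection mean minus 3 SD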;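 also: signal is porphyrin accumulated inside mitochondria; 100% equals median channel fluorescence of DMSO control wells; lower ratio means ABCB6 inhibition with less porphyrin fluorescence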
FXN GAA850 act = increases GAA850 frataxin promoter reporter activity; 360,000 tested, 0.56% active; activation, % at 6 µM; HEK293 lucGAA850 FXN promoter luciferase reporter, 24 h; percent of 10 µM SAHA response; AID 540364;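 active = activation above the average of all compounds screened plus 3 SD, cutoff fixed separately per campaign, cut at about 7.5% in these data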;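 also: 0% = DMSO wells and 100% = 10 µM SAHA wells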
SR-BI HDL uptake = blocks mouse SR-BI lipid uptake from DiI-HDL. Q61009. inhibition, % at 12.5 µM. ldlA[mSR-BI] CHO cells, DiI-HDL uptake fluorescence, 3 h. AID 488896. 320,000 tested, 0.96% active;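 active = mean replicate inhibition of at least 70% and a set share of replicates each scoring 70 or more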;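 also: 0% = median of neutral control wells and 100% = median of positive control wells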
The depositor's hits bear a star.

Screening O=C(NCc1ccco1)c1ccc(NS(=O)(=O)c2cccc(F)c2)cc1 returned AHR act 2.8, HIF act 0.1, SR-BI DiI-HDL act -5.8, ABCB6 inh 2 96.0, FXN GAA850 act -1.1 and SR-BI HDL uptake 5.8.
`Cc1cccc(C(=O)Nc2cccc(C(=O)N/N=C/c3ccc4c(c3)OCO4)c2)c1` gave AHR act 15.0, HIF act 1.3, SR-BI DiI-HDL act -55.0, ABCB6 inh 2 95.0, FXN GAA850 act 2.9 and SR-BI HDL uptake 55.0.
Screening CCOc1cc(CNCCO)c(Cl)cc1OCC(=O)NCCc1ccccc1 returned AHR act 3.2, HIF act 0.1, SR-BI DiI-HDL act 1.2, ABCB6 inh 2 98.0, FXN GAA850 act -3.0 and SR-BI HDL uptake -1.2.
Screening CC1CCN(Cc2c(C(=O)N/N=C/c3cc(Cl)ccc3O)nnn2-c2nonc2N)CC1 returned AHR act 1.9, HIF act 40.0*, SR-BI DiI-HDL act -18.0, ABCB6 inh 2 99.0, FXN GAA850 act -4.3 and SR-BI HDL uptake 18.0.
For COc1ccc(-c2cc3c(=O)n(CC(=O)N4CCN(C)CC4)ncn3n2)cc1 the results were AHR act 73.0*, HIF act 0.8, SR-BI DiI-HDL act 10.5, ABCB6 inh 2 98.0, FXN GAA850 act 3.6 and SR-BI HDL uptake -10.5.
Cc1ccc(S(=O)(=O)Nc2ccccc2/C=N/c2nc3ccccc3n2C(C)C)cc1 was read as AHR act 1.8, SR-BI DiI-HDL act 34.8, ABCB6 inh 2 103.0, FXN GAA850 act -0.8 and SR-BI HDL uptake -34.8.
`O=C(N/N=C/c1cccnc1)c1ccc(NC(=O)c2cccc(Cl)c2)cc1` gave AHR act 3.3, HIF act 0.7, SR-BI DiI-HDL act -52.3, ABCB6 inh 2 96.0, FXN GAA850 act 0.5 and SR-BI HDL uptake 52.3.
COc1ccc(C)cc1NC(=O)COC(=O)c1ccc2ccccc2n1 was read as AHR act 23.2, SR-BI DiI-HDL act 11.5, ABCB6 inh 2 102.0, FXN GAA850 act 1.6 and SR-BI HDL uptake -11.5.
`CCN1CC(CN(C)Cc2nc(-c3ccco3)oc2C)CC1=O` (configuration not stated) gave AHR act 0.5, HIF act 0.2, SR-BI DiI-HDL act 0.0, ABCB6 inh 2 101.0, FXN GAA850 act -0.2 and SR-BI HDL uptake 0.0.
For COc1ccccc1NC(=O)c1cc([N+](=O)[O-])ccc1N1CCOCC1 the results were AHR act 59.7*, HIF act 0.0, SR-BI DiI-HDL act -57.6, ABCB6 inh 2 103.0, FXN GAA850 act 2.2 and SR-BI HDL uptake 57.6.
Cc1ccc(O)c(N=CC2=C(O)c3ccccc3C2=O)c1 was read as AHR act 78.4*, HIF act 5.6, SR-BI DiI-HDL act -117.7, ABCB6 inh 2 104.0, FXN GAA850 act 3.9 and SR-BI HDL uptake 117.7*.
For CCOC(=O)c1c(C)[nH]c2ccc(O)cc12 the results were AHR act 64.8*, HIF act 0.7, SR-BI DiI-HDL act -21.8, ABCB6 inh 2 127.0, FXN GAA850 act 1.9 and SR-BI HDL uptake 21.8.
`CC(C)(C)c1nc(CN2CCOCC2)cc(CN2CCOCC2)c1O` gave AHR act 11.6, HIF act -0.3, SR-BI DiI-HDL act 24.9, ABCB6 inh 2 101.0, FXN GAA850 act 0.3 and SR-BI HDL uptake -24.9.
For CCc1ccc(NC(=O)C2=CC(c3cccs3)=NS(=O)(=O)N2C)cc1 the results were AHR act 36.1, HIF act 0.2, SR-BI DiI-HDL act -14.3, ABCB6 inh 2 98.0, FXN GAA850 act 0.7 and SR-BI HDL uptake 14.3.
CC1Cc2ccccc2N1C(=O)Cn1c(=O)oc2cc(S(=O)(=O)N3CCCCC3)ccc21 (configuration not stated) was read as AHR act -0.8, HIF act -0.2, SR-BI DiI-HDL act -79.6, ABCB6 inh 2 102.0, FXN GAA850 act 0.9 and SR-BI HDL uptake 79.6*.
For CSc1nc2nc3c(cc2c(=O)n1-c1ccccc1C)CCCC3 the results were AHR act -0.2, HIF act 0.8, SR-BI DiI-HDL act -1.2, ABCB6 inh 2 91.0, FXN GAA850 act -2.6 and SR-BI HDL uptake 1.2.
Screening Clc1cccc(Cl)c1COc1ccccc1CNn1cnnc1 returned AHR act 58.9*, HIF act 0.5, SR-BI DiI-HDL act -12.4, ABCB6 inh 2 99.0, FXN GAA850 act 0.6 and SR-BI HDL uptake 12.4.
For CCN(CC)C(=O)c1[nH]cnc1C(=O)Nc1ccc(OC)cc1 the results were AHR act 65.4*, HIF act 0.0, SR-BI DiI-HDL act 30.9, ABCB6 inh 2 87.0, FXN GAA850 act 0.6 and SR-BI HDL uptake -30.9.
CCN1Cc2c(/C=C/c3ccccc3)nc3ccc(OC)cc3c2N(c2cccc(Cl)c2)C1 was read as AHR act 65.0*, HIF act -2.5, SR-BI DiI-HDL act -51.6, ABCB6 inh 2 151.0, FXN GAA850 act -0.8 and SR-BI HDL uptake 51.6.
For O=C(Cn1nc(C(F)(F)F)c2c1CCCC2)Nc1ccc2c(c1)OCO2 the results were AHR act 49.9*, HIF act 0.4, SR-BI DiI-HDL act 1.1, ABCB6 inh 2 106.0, FXN GAA850 act -1.5 and SR-BI HDL uptake -1.1.
`COc1ccc(C(=O)Nc2nc3cc(OC)c(OC)cc3c(=O)[nH]2)cc1` gave AHR act 2.0, SR-BI DiI-HDL act -85.9, ABCB6 inh 2 94.0, FXN GAA850 act -0.3 and SR-BI HDL uptake 85.9*.
`Cc1cc(=O)oc2c(C(=O)/C=C\c3cccs3)c(O)ccc12` gave AHR act 72.8*, HIF act 0.7, SR-BI DiI-HDL act 13.7, ABCB6 inh 2 103.0, FXN GAA850 act 7.0 and SR-BI HDL uptake -13.7.
`CCN(CC)S(=O)(=O)c1ccc(N2CCN(c3ccccc3OC)CC2)c(N)c1` gave AHR act -10.3, HIF act -0.7, SR-BI DiI-HDL act -0.7, ABCB6 inh 2 86.0, FXN GAA850 act -1.8 and SR-BI HDL uptake 0.7.
For O=C1/C(=C/c2c[nH]c3ccccc23)CCC/C1=C\c1c[nH]c2ccccc12 the results were AHR act 64.8*, HIF act 0.3, SR-BI DiI-HDL act -89.0, ABCB6 inh 2 133.0, FXN GAA850 act 2.1 and SR-BI HDL uptake 89.0*.
COc1cccc(/C=N/NC(=O)C(=O)N/N=C/c2cccc(OC)c2O)c1O was read as SR-BI DiI-HDL act -46.8, ABCB6 inh 2 109.0, FXN GAA850 act 1.8 and SR-BI HDL uptake 46.8.
`Cc1ccc(NC(=O)c2cccc(C(=O)Nc3ccc(C)c(C)c3)n2)cc1C` gave AHR act 5.8, HIF act 1.3, SR-BI DiI-HDL act -74.7, ABCB6 inh 2 102.0, FXN GAA850 act 1.0 and SR-BI HDL uptake 74.7*.
For O=[N+]([O-])c1ccc2c(c1Nc1ccccc1)=NC1(CCCCC1)N=2 the results were AHR act 8.7, HIF act 0.4, SR-BI DiI-HDL act -32.8, ABCB6 inh 2 94.0, FXN GAA850 act -0.8 and SR-BI HDL uptake 32.8.
